ChEMBL document CHEMBL1132287, “Selective, tight-binding inhibitors of integrin alpha4beta1 that inhibit allergic airway responses” (J Med Chem, 1999)
*1 amine or outer side, *2 acyl side, *3 side chain or, on linkers, in order; H or OH if unused. Where a SMILES comes first, the peptide text is derived from it. [ ]: non-standard residue; d: D form. The star is where a group is joined. X1 = O=C(Cc1ccc(N[*:1])cc1)[*:2]; NH(2-Me-phenyl) = Cc1ccccc1N*; PhAc = O=C(Cc1ccccc1)*; CO = O=C([*:1])[*:2]; Ahx = NCCCCCC(=O)O

Experiments:
Integrin alpha-4/beta-1 [1] = biological target: T1, Integrin alpha-4/beta-1 (Homo sapiens, UniProt P05556+P13612); experiment: Inhibition of integrin alpha4-beta1 adhesion to Jurkat cells; assay type: cell-based
T1 sequence (P05556 whole entry, one chain of several): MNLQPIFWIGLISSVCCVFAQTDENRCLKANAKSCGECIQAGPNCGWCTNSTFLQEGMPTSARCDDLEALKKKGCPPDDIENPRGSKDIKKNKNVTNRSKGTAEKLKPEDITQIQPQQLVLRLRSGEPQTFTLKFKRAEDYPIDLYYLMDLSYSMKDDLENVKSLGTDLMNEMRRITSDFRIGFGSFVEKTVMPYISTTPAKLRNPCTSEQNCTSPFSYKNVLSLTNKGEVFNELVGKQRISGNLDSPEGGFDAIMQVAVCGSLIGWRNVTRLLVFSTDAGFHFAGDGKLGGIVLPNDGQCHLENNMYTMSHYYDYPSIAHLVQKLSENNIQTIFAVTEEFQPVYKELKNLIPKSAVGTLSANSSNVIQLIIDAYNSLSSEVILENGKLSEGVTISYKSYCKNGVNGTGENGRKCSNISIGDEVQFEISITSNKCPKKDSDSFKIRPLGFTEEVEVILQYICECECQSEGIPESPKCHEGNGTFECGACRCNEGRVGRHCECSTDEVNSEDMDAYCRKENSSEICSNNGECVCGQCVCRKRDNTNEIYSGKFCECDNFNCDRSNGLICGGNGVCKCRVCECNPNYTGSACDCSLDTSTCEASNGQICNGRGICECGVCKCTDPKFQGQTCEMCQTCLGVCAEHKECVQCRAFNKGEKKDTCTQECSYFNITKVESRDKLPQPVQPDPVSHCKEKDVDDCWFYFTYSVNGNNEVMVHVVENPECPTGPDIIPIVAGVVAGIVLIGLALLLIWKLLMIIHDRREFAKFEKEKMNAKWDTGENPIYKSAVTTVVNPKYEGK
How it was run: (§1)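 BCECF-AM-labeled Jurkat cells (20 min, 37 °C) incubated 30 min with serial inhibitor dilutions or vehicle plus 1 mM MnCl2 in wells coated overnight at 4 °C with 1 ug/mL CS-1–BSA conjugate; after washing, bound cells read by fluorescence at 530 nm.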

Integrin alpha-4/beta-1 [2] = biological target: T1, Integrin alpha-4/beta-1; experiment: Inhibition of integrin alpha4-beta1 binding to VCAM-Ig; assay type: protein-complex assay
Integrin alpha-4/beta-1 [3] = biological target: T1, Integrin alpha-4/beta-1; experiment: Inhibition of integrin alpha4-beta1 adhesion to Jurkat cells (No inhibition); assay type: cell-based; how it was run: as §1
Integrin alpha-4/beta-1 [4] = biological target: T1, Integrin alpha-4/beta-1; experiment: Inhibition of VCAM-Ig binding to integrin alpha4-beta1 of Jurkat cells; assay type: cell-based
[5] = Inhibition of integrin alpha1-beta1 adhesion using K562 cells expressing alpha-1; assay type: cell-based, Homo sapiens
[6] = Inhibition of integrin alpha6-beta1 adhesion using K562 cells expressing alpha-6; assay type: cell-based, Homo sapiens
How it was run: (§2)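 BCECF-AM-labeled cells incubated 30 min at room temperature with inhibitor (1 nM–100 uM serial dilutions) or vehicle plus 1 mM MnCl2 in wells coated overnight at 4 °C with ligand; bound cells read at 530 nm. alpha4beta7: JY cells on CS-1–BSA 1 ug/mL; alpha5beta1: K562 on human 120 kD fibronectin fragment 5 ug/mL; alpha6beta1: alpha6-K562 on mouse laminin 20 ug/mL. IC50 from inhibition curves.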

Integrin alpha-5/beta-1 = Integrin alpha-5/beta-1 (Homo sapiens, UniProt P05556+P08648); experiment: Inhibition of integrin alpha5-beta1 adhesion to K562 cells; assay type: cell-based; how it was run: as §2
[7] = biological target: Integrin alpha-IIb/beta-3 (Homo sapiens, UniProt P05106+P08514); experiment: Inhibition of integrin alphaIIb-beta3 adhesion to human citreated platelets
Chain of Integrin alpha-IIb/beta-3 (P05106 27-788 limits assumed): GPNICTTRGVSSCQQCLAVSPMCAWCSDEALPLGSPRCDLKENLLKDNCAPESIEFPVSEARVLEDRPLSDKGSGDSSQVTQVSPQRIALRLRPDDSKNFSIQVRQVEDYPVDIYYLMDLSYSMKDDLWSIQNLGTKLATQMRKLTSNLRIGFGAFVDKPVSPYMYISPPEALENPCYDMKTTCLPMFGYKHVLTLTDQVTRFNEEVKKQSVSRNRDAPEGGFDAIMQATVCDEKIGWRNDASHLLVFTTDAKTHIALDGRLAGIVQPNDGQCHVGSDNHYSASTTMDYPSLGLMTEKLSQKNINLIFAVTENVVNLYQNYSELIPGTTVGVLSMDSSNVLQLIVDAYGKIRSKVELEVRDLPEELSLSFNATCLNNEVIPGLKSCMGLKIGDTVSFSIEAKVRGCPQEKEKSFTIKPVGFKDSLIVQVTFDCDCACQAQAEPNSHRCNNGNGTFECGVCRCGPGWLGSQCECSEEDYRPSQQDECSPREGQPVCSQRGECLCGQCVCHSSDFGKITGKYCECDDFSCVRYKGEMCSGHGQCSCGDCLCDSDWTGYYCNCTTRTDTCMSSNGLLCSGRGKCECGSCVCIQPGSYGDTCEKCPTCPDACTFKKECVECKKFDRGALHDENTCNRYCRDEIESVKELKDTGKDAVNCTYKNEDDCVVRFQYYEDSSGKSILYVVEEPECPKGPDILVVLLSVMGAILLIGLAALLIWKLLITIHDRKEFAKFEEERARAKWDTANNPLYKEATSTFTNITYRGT
Chain of Integrin alpha-IIb/beta-3 (P08514 32-887 limits assumed): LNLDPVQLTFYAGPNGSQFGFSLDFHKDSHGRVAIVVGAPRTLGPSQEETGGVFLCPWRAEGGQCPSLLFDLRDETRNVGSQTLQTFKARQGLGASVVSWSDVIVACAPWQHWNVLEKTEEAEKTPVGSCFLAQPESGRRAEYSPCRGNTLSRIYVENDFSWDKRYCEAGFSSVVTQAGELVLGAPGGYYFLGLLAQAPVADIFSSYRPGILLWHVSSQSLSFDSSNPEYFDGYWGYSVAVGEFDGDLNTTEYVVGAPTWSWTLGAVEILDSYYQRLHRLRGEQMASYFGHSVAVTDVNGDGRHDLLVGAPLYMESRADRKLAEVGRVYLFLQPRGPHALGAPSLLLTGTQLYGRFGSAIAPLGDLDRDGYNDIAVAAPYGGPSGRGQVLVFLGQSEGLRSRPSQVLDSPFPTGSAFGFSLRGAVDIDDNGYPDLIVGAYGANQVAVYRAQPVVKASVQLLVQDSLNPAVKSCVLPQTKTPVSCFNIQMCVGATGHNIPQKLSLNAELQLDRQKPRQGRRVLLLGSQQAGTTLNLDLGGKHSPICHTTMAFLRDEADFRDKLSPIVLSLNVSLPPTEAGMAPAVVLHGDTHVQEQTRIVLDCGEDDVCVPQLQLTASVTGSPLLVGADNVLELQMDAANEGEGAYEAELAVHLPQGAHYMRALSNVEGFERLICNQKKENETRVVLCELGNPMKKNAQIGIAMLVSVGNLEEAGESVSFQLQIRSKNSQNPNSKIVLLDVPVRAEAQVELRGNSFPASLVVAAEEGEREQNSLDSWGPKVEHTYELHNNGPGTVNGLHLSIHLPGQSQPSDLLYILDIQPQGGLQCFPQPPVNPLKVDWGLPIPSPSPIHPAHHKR
Chain of Integrin alpha-IIb/beta-3 (P08514 891-1039 limits assumed): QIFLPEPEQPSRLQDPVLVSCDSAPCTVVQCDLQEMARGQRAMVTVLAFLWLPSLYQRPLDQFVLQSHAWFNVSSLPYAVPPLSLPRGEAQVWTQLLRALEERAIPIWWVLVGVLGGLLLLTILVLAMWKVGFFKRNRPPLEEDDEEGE

Integrin alpha-4/beta-7 = biological target: T2, Integrin alpha-4/beta-7 (Homo sapiens, UniProt P13612+P26010); experiment: Inhibition of integrin alpha4-beta7 adhesion to JY cells; assay type: cell-based; how it was run: as §2
T2 sequence (P13612 whole entry): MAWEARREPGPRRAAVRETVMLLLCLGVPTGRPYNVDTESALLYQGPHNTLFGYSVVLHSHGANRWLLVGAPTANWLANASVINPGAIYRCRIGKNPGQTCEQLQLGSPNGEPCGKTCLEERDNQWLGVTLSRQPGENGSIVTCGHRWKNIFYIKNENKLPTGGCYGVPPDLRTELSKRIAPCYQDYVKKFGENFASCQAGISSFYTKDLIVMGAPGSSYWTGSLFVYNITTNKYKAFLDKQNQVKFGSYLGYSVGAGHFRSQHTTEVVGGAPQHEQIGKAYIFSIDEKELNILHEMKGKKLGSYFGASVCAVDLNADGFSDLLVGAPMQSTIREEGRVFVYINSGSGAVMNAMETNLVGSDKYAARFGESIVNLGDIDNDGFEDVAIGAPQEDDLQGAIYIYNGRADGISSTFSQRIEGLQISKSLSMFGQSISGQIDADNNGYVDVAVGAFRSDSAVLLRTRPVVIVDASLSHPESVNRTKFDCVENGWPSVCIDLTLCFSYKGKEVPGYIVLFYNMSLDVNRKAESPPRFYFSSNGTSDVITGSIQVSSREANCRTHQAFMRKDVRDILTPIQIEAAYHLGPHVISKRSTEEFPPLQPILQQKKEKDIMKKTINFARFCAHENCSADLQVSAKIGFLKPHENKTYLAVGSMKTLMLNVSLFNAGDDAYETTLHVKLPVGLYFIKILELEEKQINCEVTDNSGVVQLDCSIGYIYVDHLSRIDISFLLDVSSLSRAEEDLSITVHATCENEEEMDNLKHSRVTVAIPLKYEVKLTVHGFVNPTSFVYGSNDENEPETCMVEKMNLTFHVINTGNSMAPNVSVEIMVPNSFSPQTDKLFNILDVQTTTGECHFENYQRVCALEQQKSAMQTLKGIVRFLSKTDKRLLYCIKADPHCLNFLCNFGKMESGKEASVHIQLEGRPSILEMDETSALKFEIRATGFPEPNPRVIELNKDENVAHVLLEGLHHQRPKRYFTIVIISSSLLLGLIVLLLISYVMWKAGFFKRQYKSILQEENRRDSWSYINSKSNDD
T2 sequence (P26010 whole entry): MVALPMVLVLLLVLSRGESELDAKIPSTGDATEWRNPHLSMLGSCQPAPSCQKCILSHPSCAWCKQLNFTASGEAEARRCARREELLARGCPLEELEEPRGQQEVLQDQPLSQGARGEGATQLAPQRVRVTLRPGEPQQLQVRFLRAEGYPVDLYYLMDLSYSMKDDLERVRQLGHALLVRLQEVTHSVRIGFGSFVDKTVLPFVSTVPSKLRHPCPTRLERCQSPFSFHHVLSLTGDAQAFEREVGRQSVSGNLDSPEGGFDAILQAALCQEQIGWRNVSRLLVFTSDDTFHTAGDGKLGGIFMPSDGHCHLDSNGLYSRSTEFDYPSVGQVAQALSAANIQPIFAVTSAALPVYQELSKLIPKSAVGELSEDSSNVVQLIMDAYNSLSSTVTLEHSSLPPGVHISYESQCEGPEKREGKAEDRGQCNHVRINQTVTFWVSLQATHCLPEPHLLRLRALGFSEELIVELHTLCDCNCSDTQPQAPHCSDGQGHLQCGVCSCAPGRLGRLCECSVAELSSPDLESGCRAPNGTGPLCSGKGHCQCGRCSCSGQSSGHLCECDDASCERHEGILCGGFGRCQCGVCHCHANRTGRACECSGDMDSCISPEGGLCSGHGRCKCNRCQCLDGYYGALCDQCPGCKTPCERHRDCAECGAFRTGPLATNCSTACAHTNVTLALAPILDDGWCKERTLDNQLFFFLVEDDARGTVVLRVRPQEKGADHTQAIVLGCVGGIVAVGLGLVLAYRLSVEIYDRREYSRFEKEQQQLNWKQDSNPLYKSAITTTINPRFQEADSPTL

[8] = biological target: Intercellular adhesion molecule (ICAM-1), Integrin alpha-L/beta-2 (Homo sapiens, UniProt P05107+P05362+P20701); experiment: Inhibition of ICAM-1 transfected CHO cell adhesion to integrin alphaL-beta2 of human JY cells; assay type: cell-based
Chain of Intercellular adhesion molecule (ICAM-1), Integrin alpha-L/beta-2 (P20701 whole entry): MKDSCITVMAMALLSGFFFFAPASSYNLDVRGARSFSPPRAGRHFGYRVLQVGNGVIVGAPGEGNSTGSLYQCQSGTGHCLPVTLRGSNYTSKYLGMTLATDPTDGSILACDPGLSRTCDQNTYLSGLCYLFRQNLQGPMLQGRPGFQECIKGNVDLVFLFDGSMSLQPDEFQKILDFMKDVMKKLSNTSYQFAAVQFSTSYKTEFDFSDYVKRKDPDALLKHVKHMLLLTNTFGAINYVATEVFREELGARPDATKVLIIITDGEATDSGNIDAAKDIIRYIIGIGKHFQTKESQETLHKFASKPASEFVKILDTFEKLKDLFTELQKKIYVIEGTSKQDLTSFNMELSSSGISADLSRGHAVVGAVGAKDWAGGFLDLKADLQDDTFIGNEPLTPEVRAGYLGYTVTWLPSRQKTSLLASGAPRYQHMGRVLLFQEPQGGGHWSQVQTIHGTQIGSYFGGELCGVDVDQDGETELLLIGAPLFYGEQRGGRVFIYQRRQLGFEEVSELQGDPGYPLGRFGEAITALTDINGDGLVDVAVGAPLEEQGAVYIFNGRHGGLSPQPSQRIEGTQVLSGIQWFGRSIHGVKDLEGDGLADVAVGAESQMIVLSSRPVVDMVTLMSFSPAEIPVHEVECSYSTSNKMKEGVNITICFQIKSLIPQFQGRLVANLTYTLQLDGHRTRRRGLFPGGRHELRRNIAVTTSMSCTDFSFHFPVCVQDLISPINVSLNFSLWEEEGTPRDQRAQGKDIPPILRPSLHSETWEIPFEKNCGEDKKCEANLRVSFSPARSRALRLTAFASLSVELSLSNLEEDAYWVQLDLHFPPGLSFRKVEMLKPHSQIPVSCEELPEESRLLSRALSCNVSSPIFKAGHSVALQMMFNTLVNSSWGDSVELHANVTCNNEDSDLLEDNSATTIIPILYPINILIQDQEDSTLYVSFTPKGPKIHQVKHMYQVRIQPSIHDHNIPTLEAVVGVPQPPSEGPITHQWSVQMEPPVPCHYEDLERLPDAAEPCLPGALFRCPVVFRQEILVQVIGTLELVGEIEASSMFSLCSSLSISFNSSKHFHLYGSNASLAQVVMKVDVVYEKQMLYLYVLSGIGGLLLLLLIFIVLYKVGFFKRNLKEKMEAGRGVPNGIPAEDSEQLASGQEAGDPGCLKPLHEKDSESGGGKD
Chain of Intercellular adhesion molecule (ICAM-1), Integrin alpha-L/beta-2 (P05362 whole entry): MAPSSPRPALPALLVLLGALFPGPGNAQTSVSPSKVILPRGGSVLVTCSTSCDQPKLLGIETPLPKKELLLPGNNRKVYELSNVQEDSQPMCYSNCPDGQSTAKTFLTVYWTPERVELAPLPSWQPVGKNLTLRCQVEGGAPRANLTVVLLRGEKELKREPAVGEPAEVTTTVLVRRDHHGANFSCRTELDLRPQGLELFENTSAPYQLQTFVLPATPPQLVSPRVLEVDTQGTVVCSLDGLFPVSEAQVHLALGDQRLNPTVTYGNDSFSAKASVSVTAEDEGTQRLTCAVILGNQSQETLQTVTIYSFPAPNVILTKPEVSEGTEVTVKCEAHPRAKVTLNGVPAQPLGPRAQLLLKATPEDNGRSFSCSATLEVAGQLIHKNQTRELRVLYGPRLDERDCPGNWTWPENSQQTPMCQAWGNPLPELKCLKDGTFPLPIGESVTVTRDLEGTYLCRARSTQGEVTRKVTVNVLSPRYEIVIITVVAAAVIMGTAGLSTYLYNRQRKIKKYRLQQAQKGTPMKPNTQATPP
Chain of Intercellular adhesion molecule (ICAM-1), Integrin alpha-L/beta-2 (P05107 whole entry): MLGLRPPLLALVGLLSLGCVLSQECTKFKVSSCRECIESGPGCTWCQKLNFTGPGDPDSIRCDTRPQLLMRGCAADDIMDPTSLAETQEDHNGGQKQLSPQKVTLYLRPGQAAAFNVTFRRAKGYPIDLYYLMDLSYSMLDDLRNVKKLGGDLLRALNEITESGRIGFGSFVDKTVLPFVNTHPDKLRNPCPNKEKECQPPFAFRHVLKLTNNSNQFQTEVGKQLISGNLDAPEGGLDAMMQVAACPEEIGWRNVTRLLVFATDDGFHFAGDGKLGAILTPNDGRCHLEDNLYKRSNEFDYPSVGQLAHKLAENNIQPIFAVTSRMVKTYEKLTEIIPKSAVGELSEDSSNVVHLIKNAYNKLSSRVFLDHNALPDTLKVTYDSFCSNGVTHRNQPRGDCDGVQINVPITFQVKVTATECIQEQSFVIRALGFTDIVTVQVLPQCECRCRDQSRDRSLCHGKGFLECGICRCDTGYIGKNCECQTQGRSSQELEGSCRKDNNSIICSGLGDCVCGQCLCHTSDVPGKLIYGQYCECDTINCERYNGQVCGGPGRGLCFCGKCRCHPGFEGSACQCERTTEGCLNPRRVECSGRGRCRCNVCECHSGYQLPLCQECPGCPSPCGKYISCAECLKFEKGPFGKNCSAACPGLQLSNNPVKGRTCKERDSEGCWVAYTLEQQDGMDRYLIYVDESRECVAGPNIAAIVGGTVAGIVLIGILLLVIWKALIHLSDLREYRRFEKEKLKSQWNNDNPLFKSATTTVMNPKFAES

[9] = biological target: Integrin alpha1/beta1 (Homo sapiens); experiment: Inhibition of integrin alpha1-beta1 adhesion using K562 cells expressing alpha-1

IC50 (Integrin alpha-4/beta-1 [1]) [nM] | IC50 (Integrin alpha-4/beta-1 [2]) [nM] | Compound | also measured
68 | 18 | Cc1ccccc1NC(=O)Nc1ccc(CC(=O)N[C@@H](CC(C)C)C(=O)N[C@@H](CC(=O)O)C(=O)O)cc1 | IC50 [5]: > 100000 nM; IC50 [6]: > 100000 nM; IC50 (Integrin alpha-5/beta-1): > 100000 nM; IC50 [7]: > 100000 nM; IC50 (Integrin alpha-4/beta-7): 59000 nM; IC50 [8]: > 100000 nM
6 | 0.6 | Cc1ccccc1NC(=O)Nc1ccc(CC(=O)N[C@@H](CC(C)C)C(=O)N[C@@H](CC(=O)O)C(=O)N[C@H](C(=O)O)C(C)C)cc1 | IC50 [6]: > 100000 nM; IC50 (Integrin alpha-5/beta-1): > 100000 nM; IC50 [7]: > 100000 nM; IC50 [9]: > 100000 nM; IC50 (Integrin alpha-4/beta-7): 8000 nM; IC50 [8]: > 50000 nM

The next lines start with the compound.

Compound | IC50 (Integrin alpha-4/beta-1 [1]) [nM] | IC50 (Integrin alpha-4/beta-1 [2]) [nM] | also measured
Cc1ccccc1NC(=O)Nc1ccc(CC(=O)N[C@@H](CCCCNC(=O)CCCCCN)C(=O)N[C@@H](CC(=O)O)C(=O)N[C@H](C(=O)N2CCC[C@H]2C(=O)O)C(C)C)cc1 ({NH(2-Me-phenyl)-CO}-[X1]K(Ahx)DVP-OH) | 20 | 4 | –
CC(C)C[C@H](NC(=O)Cc1ccc(NC(=O)Nc2ccccc2)cc1)C(=O)N[C@@H](CC(=O)O)C(=O)N[C@H](C(=O)O)C(C)C | 30 | 3 | –
CC(C)C[C@H](NC(=O)[C@@H](N)Cc1ccc(O)cc1)C(=O)N[C@@H](CC(=O)O)C(=O)N[C@H](C(=O)O)C(C)C (H-YLDV-OH) | 51000 | 12600 | –
CC(C)C[C@H](NC(=O)Cc1ccccc1)C(=O)N[C@@H](CC(=O)O)C(=O)N[C@H](C(=O)O)C(C)C (PhAc-Leu-Asp-Val-OH) | 40000 | 1000 | –
Cc1ccccc1NC(=O)Nc1ccc(CC(=O)N[C@@H](CC(C)C)C(=O)N[C@@H](CC(=O)O)C(=O)N[C@H](C(=O)N2CCC[C@H]2C(N)=O)C(C)C)cc1 ({NH(2-Me-phenyl)-CO}-[X1]LDVP-NH2) | 8 | 1 | –
Cc1ccccc1NC(=O)Nc1ccc(CC(=O)N[C@@H](CC(C)C)C(=O)O)cc1 | – | – | IC50 (Integrin alpha-4/beta-1 [3]): Not Active; IC50 (Integrin alpha-4/beta-1 [4]): No inhibition
Cc1ccccc1NC(=O)Nc1ccc(CC(=O)N[C@@H](CC(C)C)C(=O)N[C@@H](CC(=O)O)C(=O)N[C@H](C(=O)N2CCC[C@H]2C(=O)O)C(C)C)cc1 ({NH(2-Me-phenyl)-CO}-[X1]LDVP-OH) | – | – | IC50 [5]: > 100000 nM; IC50 [6]: > 100000 nM; IC50 [7]: > 100000 nM; IC50 (Integrin alpha-4/beta-7): 2000 nM; IC50 [8]: > 100000 nM
Cc1ccccc1NC(=O)Nc1ccc(CC(=O)N[C@@H](CC(C)C)C(=O)N[C@@H](CC(=O)O)C(=O)N[C@H](C(=O)N2CCC[C@H]2C(=O)N[C@@H](CO)C(=O)N[C@H](C(=O)O)[C@@H](C)O)C(C)C)cc1 ({NH(2-Me-phenyl)-CO}-[X1]LDVPST-OH) | 5 | 1 | –
CC(C)C[C@H](NC(=O)Cc1ccc(NC(=O)OCc2ccccc2)cc1)C(=O)N[C@@H](CC(=O)O)C(=O)N[C@H](C(=O)O)C(C)C | 200 | 30 | –
Cc1ccccc1NC(=O)Nc1ccc(CC(=O)O)cc1 | – | – | IC50 (Integrin alpha-4/beta-1 [3]): Not Active; IC50 (Integrin alpha-4/beta-1 [4]): No inhibition
CC(C)C[C@H](NC(=O)Cc1ccc(NC(=O)c2ccccc2)cc1)C(=O)N[C@@H](CC(=O)O)C(=O)N[C@H](C(=O)O)C(C)C | 3250 | 295 | –
CC(C)C[C@H](NC(=O)Cc1ccc(O)cc1)C(=O)N[C@@H](CC(=O)O)C(=O)N[C@H](C(=O)O)C(C)C | 5000 | 430 | –
CC[C@H](C)[C@H](N)C(=O)N[C@@H](CC(C)C)C(=O)N[C@@H](CC(=O)O)C(=O)N[C@H](C(=O)O)C(C)C (H-ILDV-OH) | 175000 | 66000 | –
